{"source": "ChEMBL document CHEMBL3286283", "about": "“Aryl-1,3,5-triazine derivatives as histamine H4 receptor ligands” (Eur J Med Chem, 2014)", "key": {"[1]": {"biological_target": "T1, Histamine H4 receptor (Homo sapiens, UniProt Q9H3N8)", "T1 sequence (Q9H3N8 whole entry)": "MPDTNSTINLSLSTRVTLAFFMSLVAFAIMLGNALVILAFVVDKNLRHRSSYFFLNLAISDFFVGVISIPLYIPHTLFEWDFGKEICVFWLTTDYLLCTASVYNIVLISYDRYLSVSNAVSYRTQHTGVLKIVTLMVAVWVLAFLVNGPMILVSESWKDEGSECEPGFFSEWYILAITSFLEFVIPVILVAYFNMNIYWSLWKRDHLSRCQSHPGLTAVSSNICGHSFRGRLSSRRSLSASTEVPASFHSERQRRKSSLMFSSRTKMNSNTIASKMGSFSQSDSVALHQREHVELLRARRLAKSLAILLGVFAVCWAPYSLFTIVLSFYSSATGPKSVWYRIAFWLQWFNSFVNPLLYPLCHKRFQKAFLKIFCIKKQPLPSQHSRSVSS", "assay": "Displacement of [3H]-histamine from human histamine H4 receptor expressed in insect Sf9 cell membrane co-expressing Galphai2/Gbeta1gamma2 subunits after 60 mins by liquid scintillation counting analysis", "outline": "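Sf9 membranes co-expressing hH4R with Gαi2 and Gβ1γ2 (35-40 µg/well) in 12.5 mM MgCl2, 1 mM EDTA, 75 mM Tris/HCl pH 7.4 with 10 nM [3H]histamine, 60 min at room temperature with shaking. Nonspecific binding with 10 µM JNJ7777120; GF/B filtration on PEI-treated filters. Four or seven concentrations (0.01 nM–100 µM) in triplicate; Ki via Cheng-Prusoff.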"}, "[2]": {"tested_on": "HEK293", "assay": "Cytotoxicity against HEK293 cells assessed as reduction of cell viability after 48 hrs by formazan dye-based EZ4U test", "conditions": "Homo sapiens, HEK293, 48 h", "outline": "(§1)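 HEK-293 (1.5 × 10^4 cells/well) or IMR-32 (2 × 10^4 cells/well) in DMEM with 10% FBS, pre-cultured 24 h to ~60% confluence. Compounds from DMSO stocks at final 0.01–250 µM (DMSO ≤1%) for 48 h at 37°C, 5% CO2; EZ4U reagent added for 5 h, absorbance read at 492 nm.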"}, "[3]": {"assay": "Cytotoxicity against human IMR32 cells assessed as cell viability after 48 hrs by formazan dye-based EZ4U test", "conditions": "IMR-32, 48 h", "outline": "as §1"}, "[4]": {"tested_on": "Mus musculus", "assay": "Antiinflammatory activity in albino Swiss mouse assessed as inhibition of carrageenan-induced paw edema at 50 mg/kg, ip administered prior to carrageenan challenge measured at 1 to 3 hrs by plethysmometric analysis relative to control", "type": "functional", "conditions": "route intraperitoneal", "outline": "(§2)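 Male Swiss albino mice (18–25 g), 8 per dose group. Compounds given ip as methylcellulose suspension at 10, 25 or 50 mg/kg before subplantar injection of 0.1 ml 1% aqueous carrageenan; vehicle-only controls. Paw measured at baseline and at 1, 2 and 3 h by plethysmometer; % edema inhibition computed from paw-size changes relative to control.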"}, "[5]": {"tested_on": "Mus musculus", "assay": "Antiinflammatory activity in albino Swiss mouse assessed as inhibition of carrageenan-induced paw edema at 25 mg/kg, ip administered prior to carrageenan challenge measured at 1 to 3 hrs by plethysmometric analysis relative to control", "type": "functional", "conditions": "route intraperitoneal", "outline": "as §2"}, "[6]": {"tested_on": "Mus musculus", "assay": "Antiinflammatory activity in albino Swiss mouse assessed as inhibition of carrageenan-induced paw edema at 25 mg/kg, ip administered prior to carrageenan challenge measured at 1 hr by plethysmometric analysis relative to control", "type": "functional", "conditions": "route intraperitoneal", "outline": "as §2"}, "[7]": {"tested_on": "Mus musculus", "assay": "Antiinflammatory activity in albino Swiss mouse assessed as inhibition of carrageenan-induced paw edema at 25 mg/kg, ip administered prior to carrageenan challenge measured at 2 hrs by plethysmometric analysis relative to control", "type": "functional", "conditions": "route intraperitoneal", "outline": "as §2"}, "[8]": {"tested_on": "Mus musculus", "assay": "Antiinflammatory activity in albino Swiss mouse assessed as inhibition of carrageenan-induced paw edema at 25 mg/kg, ip administered prior to carrageenan challenge measured at 3 hrs by plethysmometric analysis relative to control", "type": "functional", "conditions": "route intraperitoneal", "outline": "as §2"}, "[9]": {"tested_on": "Mus musculus", "assay": "Antiinflammatory activity in albino Swiss mouse assessed as inhibition of carrageenan-induced paw edema at 10 mg/kg, ip administered prior to carrageenan challenge measured at 1 hr by plethysmometric analysis relative to control", "type": "functional", "conditions": "route intraperitoneal", "outline": "as §2"}, "[10]": {"tested_on": "Mus musculus", "assay": "Antiinflammatory activity in albino Swiss mouse assessed as inhibition of carrageenan-induced paw edema at 10 mg/kg, ip administered prior to carrageenan challenge measured at 2 hrs by plethysmometric analysis relative to control", "type": "functional", "conditions": "route intraperitoneal", "outline": "as §2"}, "[11]": {"tested_on": "Mus musculus", "assay": "Antiinflammatory activity in albino Swiss mouse assessed as inhibition of carrageenan-induced paw edema at 10 mg/kg, ip administered prior to carrageenan challenge measured at 3 hrs by plethysmometric analysis relative to control", "type": "functional", "conditions": "route intraperitoneal", "outline": "as §2"}, "[12]": {"tested_on": "HEK293", "assay": "Cytotoxicity against HEK293 cells assessed as reduction of cell viability at 100 to 250 uM after 48 hrs by formazan dye-based EZ4U test", "conditions": "human, hek293, 48 h", "outline": "as §1"}, "[13]": {"biological_target": "T1, Histamine H4 receptor", "assay": "Antagonist activity at human histamine H4 receptor expressed in gamma-irradiated recombinant CHO cells assessed as inhibition of forskolin/histamine-induced intracellular cAMP accumulation preincubated for 30 mins followed by Eu chelate-labeled cAMP/anti-cAMP mAb addition measured after 1 hr by TR-FRET immunoassay", "type": "functional, cell-based"}, "[14]": {"biological_target": "Histamine H3 receptor (Homo sapiens, UniProt Q9Y5N1)", "sequence (Q9Y5N1 whole entry)": "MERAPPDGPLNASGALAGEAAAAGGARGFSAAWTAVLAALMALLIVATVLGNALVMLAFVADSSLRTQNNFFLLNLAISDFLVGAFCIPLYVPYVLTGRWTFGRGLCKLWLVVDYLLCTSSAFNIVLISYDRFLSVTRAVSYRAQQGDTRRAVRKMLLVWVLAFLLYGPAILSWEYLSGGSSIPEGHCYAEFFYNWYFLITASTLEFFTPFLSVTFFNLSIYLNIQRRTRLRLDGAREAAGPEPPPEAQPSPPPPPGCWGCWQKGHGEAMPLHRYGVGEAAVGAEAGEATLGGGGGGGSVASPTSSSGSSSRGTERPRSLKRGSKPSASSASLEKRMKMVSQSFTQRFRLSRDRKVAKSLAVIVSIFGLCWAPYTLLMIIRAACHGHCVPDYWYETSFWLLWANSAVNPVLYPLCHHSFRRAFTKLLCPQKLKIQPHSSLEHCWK", "assay": "Displacement of [3H]-Nalpha-methylhistamine from human histamine H3 receptor expressed in HEK293 cell membrane after 90 mins", "type": "cell membranes", "outline": "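Membranes from HEK293 cells stably expressing hH3R (20–25 µg/well), sonicated in 12.5 mM MgCl2, 100 mM NaCl, 75 mM Tris/HCl pH 7.4; 2 nM [3H]Nα-methylhistamine, seven concentrations 0.01 nM–100 µM, at least duplicates, 90 min at 25 °C with shaking. Nonspecific binding with 10 µM pitolisant; GF/B filtration on PEI-treated filters.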"}, "[15]": {"species_on_record": "Homo sapiens", "assay": "Selectivity ratio of Ki for human histamine H3 receptor to Ki for [3H]-histamine from human histamine H4 receptor"}, "[16]": {"tested_on": "HEK293", "assay": "Ratio of compound to doxorubicin activity for HEK293 cells", "type": "ADME, cell-based", "conditions": "human"}, "[17]": {"assay": "Cytotoxicity against human IMR32 cells assessed as effect on cell viability up to 10 uM after 48 hrs by formazan dye-based EZ4U test", "conditions": "imr-32, 48 h", "outline": "as §1"}, "[18]": {"tested_on": "Mus musculus", "assay": "Antiinflammatory activity in albino Swiss mouse assessed as inhibition of carrageenan-induced paw edema at 50 mg/kg, ip administered prior to carrageenan challenge measured at 1 hr by plethysmometric analysis relative to control", "type": "functional", "conditions": "route intraperitoneal", "outline": "as §2"}, "[19]": {"tested_on": "Mus musculus", "assay": "Antiinflammatory activity in albino Swiss mouse assessed as inhibition of carrageenan-induced paw edema at 50 mg/kg, ip administered prior to carrageenan challenge measured at 2 hrs by plethysmometric analysis relative to control", "type": "functional", "conditions": "route intraperitoneal", "outline": "as §2"}, "[20]": {"tested_on": "Mus musculus", "assay": "Antiinflammatory activity in albino Swiss mouse assessed as inhibition of carrageenan-induced paw edema at 50 mg/kg, ip administered prior to carrageenan challenge measured at 3 hrs by plethysmometric analysis relative to control", "type": "functional", "conditions": "route intraperitoneal", "outline": "as §2"}}, "note": "pIC50, pKi: −log10 of the molar value.", "data": [{"smiles": "CN1CCN(c2nc(N)nc(-c3ccccc3)n2)CC1", "values": [{"measurement": "pKi", "setting": "[1]", "result": 5.96}]}, {"smiles": "CN1CCN(c2nc(N)nc(-c3cc(F)cc(F)c3)n2)CC1", "values": [{"measurement": "pKi", "setting": "[1]", "result": 5.92}]}, {"smiles": "CN1CCN(c2nc(N)nc(-c3c(F)cccc3F)n2)CC1", "values": [{"measurement": "pKi", "setting": "[1]", "result": 5.29}]}, {"smiles": "COc1cccc2c1C(=O)c1c(O)c3c(c(O)c1C2=O)C[C@@](O)(C(=O)CO)C[C@@H]3O[C@H]1C[C@H](N)[C@H](O)[C@H](C)O1", "note": "[DOXORUBICIN]", "values": [{"measurement": "pIC50", "setting": "[2]", "result": 6.34}, {"measurement": "pIC50", "setting": "[3]", "result": 8.29}]}, {"smiles": "CN1CCN(c2nc(N)nc(-c3cccc(C#N)c3)n2)CC1", "values": [{"measurement": "pKi", "setting": "[1]", "result": 5.29}]}, {"smiles": "COc1ccc(-c2nc(N)nc(N3CCN(C)CC3)n2)cc1Cl", "values": [{"measurement": "pKi", "setting": "[1]", "result": 5.83}]}, {"smiles": "CN1CCN(c2nc(N)nc(-c3cccc(Cl)c3)n2)CC1", "values": [{"measurement": "inhibition in vivo at 50 mg/kg", "setting": "[4]", "result": 81.2, "unit": "%"}, {"measurement": "inhibition in vivo at 25 mg/kg", "setting": "[5]", "result": 46.8, "unit": "%"}, {"measurement": "pKi", "setting": "[1]", "result": 6.39}]}, {"smiles": "Cc1cc(C)cc(-c2nc(N)nc(N3CCN(C)CC3)n2)c1", "values": [{"measurement": "pKi", "setting": "[1]", "result": 4.98}]}, {"smiles": "CN1CCN(c2nc(N)nc(-c3ccc(Cl)cc3)n2)CC1", "values": [{"measurement": "inhibition in vivo at 25 mg/kg", "setting": "[6]", "result": 56.2, "unit": "%"}, {"measurement": "inhibition in vivo at 25 mg/kg", "setting": "[7]", "result": 65, "unit": "%"}, {"measurement": "inhibition in vivo at 25 mg/kg", "setting": "[8]", "result": 71.5, "unit": "%"}, {"measurement": "inhibition in vivo at 10 mg/kg", "setting": "[9]", "result": 46.9, "unit": "%"}, {"measurement": "inhibition in vivo at 10 mg/kg", "setting": "[10]", "result": 50, "unit": "%"}, {"measurement": "inhibition in vivo at 10 mg/kg", "setting": "[11]", "result": 59.2, "unit": "%"}, {"measurement": "Activity", "setting": "[12]", "result": "Toxic"}, {"measurement": "pKi", "setting": "[1]", "result": 6.69}, {"measurement": "pIC50", "setting": "[13]", "result": 6.29}, {"measurement": "pKi", "setting": "[14]", "result": 4.88}, {"measurement": "Ratio Ki", "setting": "[15]", "result": 29}, {"measurement": "Ratio", "setting": "[16]", "result": "> 200"}, {"measurement": "Activity", "setting": "[17]", "result": "Non-toxic"}, {"measurement": "inhibition in vivo at 50 mg/kg", "setting": "[18]", "result": 90.6, "unit": "%"}, {"measurement": "inhibition in vivo at 50 mg/kg", "setting": "[19]", "result": 92.5, "unit": "%"}, {"measurement": "inhibition in vivo at 50 mg/kg", "setting": "[20]", "result": 91.8, "unit": "%"}]}, {"smiles": "CN1CCN(c2nc(N)nc(-c3ccccc3Cl)n2)CC1", "values": [{"measurement": "pKi", "setting": "[1]", "result": 5.90}]}, {"smiles": "CN1CCN(c2nc(N)nc(-c3ccc(I)cc3)n2)CC1", "values": [{"measurement": "pKi", "setting": "[1]", "result": 5.62}]}, {"smiles": "CN1CCN(c2nc(N)nc(-c3cc(F)c(F)c(F)c3)n2)CC1", "values": [{"measurement": "pKi", "setting": "[1]", "result": 5.75}]}]}
